Experimental data as given in ChEMBL document CHEMBL1138257, “Synthesis and biological evaluation of a fluorine-18 derivative of dasatinib” (J Med Chem, 2007).

Tests used:
[1] = target: Activated CDC42 kinase 1 (Homo sapiens) (UniProt Q07912); assay: Inhibition of ACK at 10 nM
In short: (§1)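 Single-concentration test at 10 nM within a panel of 21 kinases.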

[2] = target: T1, Tyrosine-protein kinase receptor TYRO3 (Homo sapiens) (UniProt Q06418); assay: Inhibition of TYRO3 at 10 nM; in short: as §1
T1 sequence (whole entry): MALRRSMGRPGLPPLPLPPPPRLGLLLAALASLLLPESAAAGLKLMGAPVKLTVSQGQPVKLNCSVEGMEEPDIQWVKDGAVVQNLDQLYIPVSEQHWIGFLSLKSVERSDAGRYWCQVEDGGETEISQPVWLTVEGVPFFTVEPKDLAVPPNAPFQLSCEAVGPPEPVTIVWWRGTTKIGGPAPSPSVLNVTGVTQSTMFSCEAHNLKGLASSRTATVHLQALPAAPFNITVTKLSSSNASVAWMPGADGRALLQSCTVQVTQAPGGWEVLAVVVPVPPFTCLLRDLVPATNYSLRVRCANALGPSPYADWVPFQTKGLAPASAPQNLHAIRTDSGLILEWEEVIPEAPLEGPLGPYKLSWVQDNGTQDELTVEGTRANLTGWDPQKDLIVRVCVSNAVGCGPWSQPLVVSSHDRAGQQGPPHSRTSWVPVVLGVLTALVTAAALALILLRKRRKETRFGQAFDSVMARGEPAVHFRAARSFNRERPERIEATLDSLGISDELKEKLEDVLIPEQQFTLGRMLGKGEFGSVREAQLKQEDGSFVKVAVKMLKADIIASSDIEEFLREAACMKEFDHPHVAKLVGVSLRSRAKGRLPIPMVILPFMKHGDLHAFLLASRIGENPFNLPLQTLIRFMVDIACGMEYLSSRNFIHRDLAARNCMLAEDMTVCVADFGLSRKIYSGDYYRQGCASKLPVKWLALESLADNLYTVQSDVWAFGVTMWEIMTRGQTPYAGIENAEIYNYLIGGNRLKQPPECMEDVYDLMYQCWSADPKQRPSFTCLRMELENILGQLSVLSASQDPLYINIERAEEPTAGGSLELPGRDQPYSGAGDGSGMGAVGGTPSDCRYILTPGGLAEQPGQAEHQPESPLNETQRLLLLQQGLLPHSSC

[3] = target: T2, Ephrin type-B receptor 4 (Homo sapiens) (UniProt P54760); assay: Inhibition of EphB4 at 10 nM
T2 sequence (whole entry): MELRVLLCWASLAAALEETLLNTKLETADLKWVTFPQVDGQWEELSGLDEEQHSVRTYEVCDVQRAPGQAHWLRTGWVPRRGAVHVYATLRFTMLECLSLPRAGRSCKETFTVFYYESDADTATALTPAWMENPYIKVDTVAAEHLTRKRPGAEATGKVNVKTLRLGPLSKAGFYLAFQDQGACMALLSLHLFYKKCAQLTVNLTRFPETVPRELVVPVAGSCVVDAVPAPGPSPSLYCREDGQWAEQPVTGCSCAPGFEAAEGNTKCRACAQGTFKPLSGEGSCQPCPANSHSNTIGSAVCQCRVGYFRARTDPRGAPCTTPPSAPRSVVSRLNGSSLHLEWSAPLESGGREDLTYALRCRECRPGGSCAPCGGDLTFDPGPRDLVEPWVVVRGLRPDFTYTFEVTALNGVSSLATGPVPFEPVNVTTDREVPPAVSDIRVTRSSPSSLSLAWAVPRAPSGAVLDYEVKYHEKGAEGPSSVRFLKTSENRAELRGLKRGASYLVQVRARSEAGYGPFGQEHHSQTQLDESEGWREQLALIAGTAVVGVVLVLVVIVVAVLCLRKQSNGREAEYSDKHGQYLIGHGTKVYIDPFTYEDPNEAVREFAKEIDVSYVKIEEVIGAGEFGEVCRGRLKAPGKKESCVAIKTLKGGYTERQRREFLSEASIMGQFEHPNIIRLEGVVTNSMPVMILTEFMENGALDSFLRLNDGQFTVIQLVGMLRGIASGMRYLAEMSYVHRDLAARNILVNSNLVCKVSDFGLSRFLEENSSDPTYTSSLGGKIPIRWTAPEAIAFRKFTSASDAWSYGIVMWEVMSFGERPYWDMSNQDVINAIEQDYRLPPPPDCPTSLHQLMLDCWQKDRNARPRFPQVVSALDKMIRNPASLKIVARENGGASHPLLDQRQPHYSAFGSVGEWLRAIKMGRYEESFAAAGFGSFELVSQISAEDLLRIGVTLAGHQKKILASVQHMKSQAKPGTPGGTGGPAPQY
In short: (§2)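 Part of a 21-kinase inhibition panel, tested at a single inhibitor concentration of 10 nM.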

[4] = target: T3, Tyrosine-protein kinase Tec (Homo sapiens) (UniProt P42680); assay: Inhibition of TEC at 10 nM; in short: as §2
T3 sequence (whole entry): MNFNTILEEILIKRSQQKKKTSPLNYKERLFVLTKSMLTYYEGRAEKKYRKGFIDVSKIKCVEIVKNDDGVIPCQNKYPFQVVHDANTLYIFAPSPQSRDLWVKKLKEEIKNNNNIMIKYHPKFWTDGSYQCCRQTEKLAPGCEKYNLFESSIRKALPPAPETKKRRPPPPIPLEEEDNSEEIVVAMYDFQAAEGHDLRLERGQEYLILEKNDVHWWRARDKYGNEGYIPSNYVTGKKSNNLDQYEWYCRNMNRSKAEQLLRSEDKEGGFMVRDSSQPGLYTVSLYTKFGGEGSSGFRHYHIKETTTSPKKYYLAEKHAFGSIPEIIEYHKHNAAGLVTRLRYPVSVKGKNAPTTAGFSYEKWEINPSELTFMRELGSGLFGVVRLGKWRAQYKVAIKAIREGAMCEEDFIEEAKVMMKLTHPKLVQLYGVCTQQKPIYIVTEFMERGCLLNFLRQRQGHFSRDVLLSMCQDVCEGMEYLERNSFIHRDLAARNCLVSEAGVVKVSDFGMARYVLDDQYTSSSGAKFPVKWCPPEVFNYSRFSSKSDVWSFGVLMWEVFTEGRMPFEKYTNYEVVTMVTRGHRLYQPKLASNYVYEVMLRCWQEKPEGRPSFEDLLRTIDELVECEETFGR

[5] = target: Proto-oncogene tyrosine-protein kinase Src (Homo sapiens) (UniProt P12931); details: 10 nM
[6] = target: Hepatocyte growth factor receptor (Homo sapiens) (UniProt P08581); assay: Inhibition of Met kinase at 10 nM; in short: as §2
[7] = target: Ephrin type-A receptor 2 (Homo sapiens) (UniProt P29317); assay: Inhibition of EphA2 at 10 nM; in short: as §2
[8] = target: Platelet-derived growth factor receptor alpha (Homo sapiens) (UniProt P16234); assay: Inhibition of PDGFRalpha at 10 nM; in short: as §2
[9] = target: Tyrosine-protein kinase CSK (Homo sapiens) (UniProt P41240); assay: Inhibition of CSK at 10 nM; in short: as §2
[10] = target: Receptor-type tyrosine-protein kinase FLT3 (Homo sapiens) (UniProt P36888); assay: Inhibition of FLT3; details: concentration not given here
cells [11] = details: Homo sapiens
K562 = assay: cells; details: Homo sapiens
cells [12] = details: Homo sapiens, M-07e
Mus musculus [13] = assay: Biodistribution in tumor of human K562 cells xenografted iv dosed mouse; format: ADME, organism-based; details: in vivo
In short: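 Three athymic mice carried subcutaneous K562 xenografts in the right shoulder. [18F] tracer (14 ± 1 MBq, 375 ± 25 µCi) was formulated in 5% BSA in saline, sterile filtered and given by tail vein. MicroPET imaging started 60 min post-injection with a 15 min exposure. Tumor uptake was expressed as % injected dose by region-of-interest analysis.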

[14] = target: T4, Tyrosine-protein kinase JAK3 (Homo sapiens) (UniProt P52333); assay: Inhibition of JAK3 at 10 nM; in short: as §1
T4 sequence (whole entry): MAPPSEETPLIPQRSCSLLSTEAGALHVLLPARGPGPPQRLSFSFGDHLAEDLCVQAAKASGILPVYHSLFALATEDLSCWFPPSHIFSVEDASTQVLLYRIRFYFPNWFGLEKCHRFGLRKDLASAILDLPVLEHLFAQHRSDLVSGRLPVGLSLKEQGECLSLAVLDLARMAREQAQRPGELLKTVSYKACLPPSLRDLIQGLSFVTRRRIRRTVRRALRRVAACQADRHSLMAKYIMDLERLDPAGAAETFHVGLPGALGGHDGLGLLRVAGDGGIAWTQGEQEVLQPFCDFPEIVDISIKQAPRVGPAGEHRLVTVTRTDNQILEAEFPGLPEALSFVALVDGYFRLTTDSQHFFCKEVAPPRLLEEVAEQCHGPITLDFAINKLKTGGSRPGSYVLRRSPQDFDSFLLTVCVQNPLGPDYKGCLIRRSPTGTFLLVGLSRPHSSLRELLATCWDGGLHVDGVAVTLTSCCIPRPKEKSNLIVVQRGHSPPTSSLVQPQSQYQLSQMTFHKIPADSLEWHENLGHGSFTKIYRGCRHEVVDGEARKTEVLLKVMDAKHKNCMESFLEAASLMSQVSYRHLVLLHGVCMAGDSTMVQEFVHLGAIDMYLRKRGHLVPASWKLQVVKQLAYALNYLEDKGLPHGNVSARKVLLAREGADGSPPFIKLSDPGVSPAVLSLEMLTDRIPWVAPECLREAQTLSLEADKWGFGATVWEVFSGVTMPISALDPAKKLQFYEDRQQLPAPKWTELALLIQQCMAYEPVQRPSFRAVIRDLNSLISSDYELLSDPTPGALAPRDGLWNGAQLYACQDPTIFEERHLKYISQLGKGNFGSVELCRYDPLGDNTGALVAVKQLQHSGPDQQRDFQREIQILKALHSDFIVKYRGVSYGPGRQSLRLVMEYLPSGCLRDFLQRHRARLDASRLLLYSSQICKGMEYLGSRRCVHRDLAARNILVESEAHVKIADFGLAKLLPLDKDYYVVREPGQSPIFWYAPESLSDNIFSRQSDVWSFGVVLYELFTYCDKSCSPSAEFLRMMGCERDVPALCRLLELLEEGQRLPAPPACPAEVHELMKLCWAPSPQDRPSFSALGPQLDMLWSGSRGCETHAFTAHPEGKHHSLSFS

[15] = target: Vascular endothelial growth factor receptor 2 (Homo sapiens) (UniProt P35968); assay: Inhibition of KDR at 10 nM; in short: as §2
Mus musculus [16] = assay: Toxicity in B6D2F1 mouse at 0.1 mg/kg, iv; format: organism-based; design: dose 0.1 mg/kg, route intravenous; details: in vivo

Sequence of Ephrin type-A receptor 2 (Homo sapiens) (P29317 whole entry): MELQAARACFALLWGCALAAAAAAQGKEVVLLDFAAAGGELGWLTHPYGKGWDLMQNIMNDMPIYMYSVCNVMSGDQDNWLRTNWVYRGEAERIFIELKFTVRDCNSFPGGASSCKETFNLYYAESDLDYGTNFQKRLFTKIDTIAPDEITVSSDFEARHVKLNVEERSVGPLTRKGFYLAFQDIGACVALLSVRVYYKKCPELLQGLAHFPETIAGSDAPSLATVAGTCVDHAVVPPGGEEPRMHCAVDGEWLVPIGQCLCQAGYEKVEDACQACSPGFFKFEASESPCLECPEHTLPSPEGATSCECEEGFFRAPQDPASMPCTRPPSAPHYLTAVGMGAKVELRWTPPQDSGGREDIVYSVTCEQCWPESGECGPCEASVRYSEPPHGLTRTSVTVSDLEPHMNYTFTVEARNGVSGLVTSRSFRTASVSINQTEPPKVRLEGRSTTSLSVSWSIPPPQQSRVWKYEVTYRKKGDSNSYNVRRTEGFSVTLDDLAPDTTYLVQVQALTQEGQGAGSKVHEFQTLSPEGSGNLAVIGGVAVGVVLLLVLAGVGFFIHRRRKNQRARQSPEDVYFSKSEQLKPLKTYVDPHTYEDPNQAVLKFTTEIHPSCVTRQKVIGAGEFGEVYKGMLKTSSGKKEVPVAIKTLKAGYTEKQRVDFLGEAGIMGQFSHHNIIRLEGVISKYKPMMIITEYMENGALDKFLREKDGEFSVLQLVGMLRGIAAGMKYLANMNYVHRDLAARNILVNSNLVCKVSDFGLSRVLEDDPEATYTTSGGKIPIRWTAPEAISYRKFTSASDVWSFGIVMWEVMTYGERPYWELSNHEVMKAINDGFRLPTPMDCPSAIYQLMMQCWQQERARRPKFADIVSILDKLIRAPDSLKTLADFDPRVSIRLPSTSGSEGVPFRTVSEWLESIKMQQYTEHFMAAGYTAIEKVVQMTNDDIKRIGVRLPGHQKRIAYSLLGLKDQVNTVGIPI
Sequence of Platelet-derived growth factor receptor alpha (Homo sapiens) (P16234 whole entry): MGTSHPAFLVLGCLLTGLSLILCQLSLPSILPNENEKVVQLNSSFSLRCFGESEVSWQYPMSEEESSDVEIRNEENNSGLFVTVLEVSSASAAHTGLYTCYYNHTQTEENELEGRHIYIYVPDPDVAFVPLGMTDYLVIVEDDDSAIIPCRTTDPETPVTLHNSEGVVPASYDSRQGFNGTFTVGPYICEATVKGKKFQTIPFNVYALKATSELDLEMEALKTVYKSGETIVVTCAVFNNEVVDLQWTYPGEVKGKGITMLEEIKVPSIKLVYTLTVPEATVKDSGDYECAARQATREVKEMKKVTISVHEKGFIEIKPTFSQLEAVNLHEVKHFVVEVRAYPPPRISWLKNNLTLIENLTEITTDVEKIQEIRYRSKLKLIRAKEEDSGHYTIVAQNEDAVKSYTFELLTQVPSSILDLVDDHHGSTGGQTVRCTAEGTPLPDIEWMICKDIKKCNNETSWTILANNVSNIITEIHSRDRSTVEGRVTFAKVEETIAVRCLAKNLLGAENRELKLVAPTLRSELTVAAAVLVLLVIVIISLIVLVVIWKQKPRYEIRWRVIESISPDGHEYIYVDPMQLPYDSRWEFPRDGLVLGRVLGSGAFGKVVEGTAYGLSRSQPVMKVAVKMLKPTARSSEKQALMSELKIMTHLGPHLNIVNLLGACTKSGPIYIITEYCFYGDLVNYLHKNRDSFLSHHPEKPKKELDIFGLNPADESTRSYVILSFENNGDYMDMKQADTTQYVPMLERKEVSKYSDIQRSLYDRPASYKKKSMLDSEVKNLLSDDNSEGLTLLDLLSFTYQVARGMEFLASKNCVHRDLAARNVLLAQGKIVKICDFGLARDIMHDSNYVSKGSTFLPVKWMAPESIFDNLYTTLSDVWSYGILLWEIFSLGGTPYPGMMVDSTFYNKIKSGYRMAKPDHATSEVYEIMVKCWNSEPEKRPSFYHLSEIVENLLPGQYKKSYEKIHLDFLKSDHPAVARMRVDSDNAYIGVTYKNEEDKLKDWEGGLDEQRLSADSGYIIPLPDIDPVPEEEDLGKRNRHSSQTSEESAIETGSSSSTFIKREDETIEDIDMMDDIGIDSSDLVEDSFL
Sequence of Receptor-type tyrosine-protein kinase FLT3 (Homo sapiens) (P36888 whole entry): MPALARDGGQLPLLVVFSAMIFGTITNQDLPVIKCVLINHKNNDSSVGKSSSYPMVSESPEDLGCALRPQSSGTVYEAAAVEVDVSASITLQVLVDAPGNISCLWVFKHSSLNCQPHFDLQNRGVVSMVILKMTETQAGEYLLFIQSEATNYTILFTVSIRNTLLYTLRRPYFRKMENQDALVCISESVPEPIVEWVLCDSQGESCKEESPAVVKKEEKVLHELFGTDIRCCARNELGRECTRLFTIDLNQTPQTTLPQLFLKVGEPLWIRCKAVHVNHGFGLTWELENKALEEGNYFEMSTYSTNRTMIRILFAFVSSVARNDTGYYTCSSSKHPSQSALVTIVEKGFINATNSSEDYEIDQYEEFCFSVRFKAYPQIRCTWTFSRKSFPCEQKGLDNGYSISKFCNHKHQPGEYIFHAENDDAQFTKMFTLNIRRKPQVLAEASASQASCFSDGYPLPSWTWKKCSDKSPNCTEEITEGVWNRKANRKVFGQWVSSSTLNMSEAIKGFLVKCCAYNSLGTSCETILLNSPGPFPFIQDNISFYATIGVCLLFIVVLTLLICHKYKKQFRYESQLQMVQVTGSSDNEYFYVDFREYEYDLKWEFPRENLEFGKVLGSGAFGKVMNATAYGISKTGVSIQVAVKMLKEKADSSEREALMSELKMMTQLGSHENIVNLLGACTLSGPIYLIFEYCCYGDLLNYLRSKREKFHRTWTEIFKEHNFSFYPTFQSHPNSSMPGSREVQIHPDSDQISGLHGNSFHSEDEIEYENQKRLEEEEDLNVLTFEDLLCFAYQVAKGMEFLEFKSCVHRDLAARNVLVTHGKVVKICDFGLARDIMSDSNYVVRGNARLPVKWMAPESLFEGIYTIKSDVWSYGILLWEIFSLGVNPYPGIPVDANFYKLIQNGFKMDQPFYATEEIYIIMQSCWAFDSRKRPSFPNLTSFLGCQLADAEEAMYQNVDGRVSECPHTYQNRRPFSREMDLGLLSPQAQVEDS
Sequence of Proto-oncogene tyrosine-protein kinase Src (Homo sapiens) (P12931 2-536 limits assumed): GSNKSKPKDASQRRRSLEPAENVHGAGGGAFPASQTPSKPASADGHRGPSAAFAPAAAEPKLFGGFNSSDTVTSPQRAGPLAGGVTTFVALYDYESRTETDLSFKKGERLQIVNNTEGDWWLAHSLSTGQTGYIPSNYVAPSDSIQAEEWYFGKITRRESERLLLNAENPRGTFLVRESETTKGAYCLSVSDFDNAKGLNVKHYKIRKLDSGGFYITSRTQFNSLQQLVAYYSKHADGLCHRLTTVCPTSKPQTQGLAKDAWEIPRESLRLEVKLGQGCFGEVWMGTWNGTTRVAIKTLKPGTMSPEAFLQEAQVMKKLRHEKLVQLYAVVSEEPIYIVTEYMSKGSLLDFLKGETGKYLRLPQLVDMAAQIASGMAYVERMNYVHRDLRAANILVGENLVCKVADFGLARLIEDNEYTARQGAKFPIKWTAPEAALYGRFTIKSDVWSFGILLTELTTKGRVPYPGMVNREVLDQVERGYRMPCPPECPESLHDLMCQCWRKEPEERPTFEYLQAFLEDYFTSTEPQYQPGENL
Sequence of Activated CDC42 kinase 1 (Homo sapiens) (Q07912 whole entry, looked up): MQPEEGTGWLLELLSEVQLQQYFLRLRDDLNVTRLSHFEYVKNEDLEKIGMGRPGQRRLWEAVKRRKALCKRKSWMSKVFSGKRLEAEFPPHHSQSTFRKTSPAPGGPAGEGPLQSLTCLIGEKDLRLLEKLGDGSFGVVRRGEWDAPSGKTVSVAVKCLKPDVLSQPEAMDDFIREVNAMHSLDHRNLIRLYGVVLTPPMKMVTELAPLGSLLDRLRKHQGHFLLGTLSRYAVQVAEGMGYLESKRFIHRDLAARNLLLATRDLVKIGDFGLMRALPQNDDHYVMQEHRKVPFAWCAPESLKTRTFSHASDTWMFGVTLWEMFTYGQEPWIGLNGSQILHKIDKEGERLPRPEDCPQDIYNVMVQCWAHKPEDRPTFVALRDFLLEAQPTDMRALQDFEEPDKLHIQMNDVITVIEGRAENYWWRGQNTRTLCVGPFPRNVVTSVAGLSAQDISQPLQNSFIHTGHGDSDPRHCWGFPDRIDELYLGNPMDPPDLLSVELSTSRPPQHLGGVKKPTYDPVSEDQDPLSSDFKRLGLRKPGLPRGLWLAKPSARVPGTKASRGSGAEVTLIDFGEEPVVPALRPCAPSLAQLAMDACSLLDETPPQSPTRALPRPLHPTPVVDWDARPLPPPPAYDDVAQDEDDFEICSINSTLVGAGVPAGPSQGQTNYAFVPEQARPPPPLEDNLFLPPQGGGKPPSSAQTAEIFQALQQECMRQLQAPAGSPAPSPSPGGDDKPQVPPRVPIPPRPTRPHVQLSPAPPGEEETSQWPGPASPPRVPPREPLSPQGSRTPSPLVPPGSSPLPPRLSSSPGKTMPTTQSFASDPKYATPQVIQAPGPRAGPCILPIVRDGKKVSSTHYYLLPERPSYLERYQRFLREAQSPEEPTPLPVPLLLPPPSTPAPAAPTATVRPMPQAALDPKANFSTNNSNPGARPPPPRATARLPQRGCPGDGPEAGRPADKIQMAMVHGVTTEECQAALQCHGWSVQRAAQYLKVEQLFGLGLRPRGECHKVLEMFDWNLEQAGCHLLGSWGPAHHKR
Sequence of Tyrosine-protein kinase CSK (Homo sapiens) (P41240 2-450 limits assumed): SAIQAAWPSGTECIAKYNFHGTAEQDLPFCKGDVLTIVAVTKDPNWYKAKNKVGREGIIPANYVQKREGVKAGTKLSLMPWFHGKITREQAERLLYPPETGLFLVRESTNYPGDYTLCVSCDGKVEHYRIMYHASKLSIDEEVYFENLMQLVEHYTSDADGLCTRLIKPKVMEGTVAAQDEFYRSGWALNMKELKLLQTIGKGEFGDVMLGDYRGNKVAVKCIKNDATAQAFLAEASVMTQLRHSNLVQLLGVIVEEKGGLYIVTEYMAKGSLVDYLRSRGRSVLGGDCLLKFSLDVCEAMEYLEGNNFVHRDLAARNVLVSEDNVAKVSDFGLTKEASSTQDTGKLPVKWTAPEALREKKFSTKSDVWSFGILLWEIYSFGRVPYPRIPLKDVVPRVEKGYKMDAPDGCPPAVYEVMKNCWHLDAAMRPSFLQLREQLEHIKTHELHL

| Compound | inhibition [1] [%] | inhibition [2] [%] | inhibition [3] [%] | inhibition [4] [%] | inhibition [5] [%] | inhibition [6] [%] | inhibition [7] [%] | inhibition [8] [%] | inhibition [9] [%] | inhibition [10] [%] | IC50 (cells [11]) [nM] | IC50 (K562) [nM] | IC50 (cells [12]) [nM] | Drug uptake (Mus musculus [13]) [%] | inhibition [14] [%] | inhibition [15] [%] | Activity (Mus musculus [16]) |
| --- | --- | --- | --- | --- | --- | --- | --- | --- | --- | --- | --- | --- | --- | --- | --- | --- | --- |
| CN[C@@H]1C[C@H]2O[C@@](C)([C@@H]1OC)n1c3ccccc3c3c4c(c5c6ccccc6n2c5c31)C(=O)NC4 | 96.4 | 95.3 | 94.1 | 92.5 | 89.8 | 90 | 92.6 | 88.4 | 89.3 | 96.4 | – | – | – | – | – | – | – |
| Cc1nc(Nc2ncc(C(=O)Nc3c(C)cccc3Cl)s2)cc(N2CCN(CCO)CC2)n1 [DASATINIB] | – | – | – | – | – | – | – | – | – | – | 0.07 | 1 | 1.2 | – | – | – | – |
| Cc1nc(Nc2ncc(C(=O)Nc3c(C)cccc3Cl)s2)cc(N2CCN(CC[18F])CC2)n1 | – | – | – | – | – | – | – | – | – | – | – | – | – | 1.1 | – | – | – |
| Cc1nc(Nc2ncc(C(=O)Nc3c(C)cccc3Cl)s2)cc(N2CCN(CCF)CC2)n1 | 83.1 | 23.1 | 97 | 98.1 | 97.5 | 7.2 | 98.1 | 86 | 95.2 | 0.3 | 0.1 | 1.1 | 1.1 | – | 16 | -5.6 | Non-toxic |
